Published values pooled from the literature.
Compare with care: the assays were run in different laboratories.
Target: Serine/threonine-protein kinase TBK1 (TBK1, Homo sapiens, UniProt Q9UHD2)
Read-out: enzyme activity
Action: inhibitor
One construct used (Q9UHD2 1-729): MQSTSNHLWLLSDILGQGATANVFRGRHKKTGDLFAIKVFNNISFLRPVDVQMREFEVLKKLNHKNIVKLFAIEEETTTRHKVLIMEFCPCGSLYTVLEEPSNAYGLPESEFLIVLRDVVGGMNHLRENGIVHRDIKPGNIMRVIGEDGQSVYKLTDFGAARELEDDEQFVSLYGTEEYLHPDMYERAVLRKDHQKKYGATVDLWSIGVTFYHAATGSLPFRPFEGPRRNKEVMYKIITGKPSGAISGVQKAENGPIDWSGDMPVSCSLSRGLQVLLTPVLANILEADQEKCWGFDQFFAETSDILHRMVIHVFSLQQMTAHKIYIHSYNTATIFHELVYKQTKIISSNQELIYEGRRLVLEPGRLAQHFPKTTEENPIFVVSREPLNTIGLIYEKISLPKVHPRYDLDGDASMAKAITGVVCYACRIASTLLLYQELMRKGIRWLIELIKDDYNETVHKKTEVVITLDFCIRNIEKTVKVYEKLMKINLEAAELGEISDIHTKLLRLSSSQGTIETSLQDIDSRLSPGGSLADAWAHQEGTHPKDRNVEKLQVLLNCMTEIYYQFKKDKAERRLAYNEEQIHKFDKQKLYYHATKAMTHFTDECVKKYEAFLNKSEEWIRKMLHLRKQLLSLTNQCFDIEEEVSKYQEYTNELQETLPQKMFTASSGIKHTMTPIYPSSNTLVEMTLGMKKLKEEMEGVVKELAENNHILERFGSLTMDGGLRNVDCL

| SMILES | method | concentration | remaining activity [%] |
| --- | --- | --- | --- |
| Brc1cnc(Nc2cccc(CN3CCOCC3)c2)nc1NCCc1c[nH]cn1 | radiometric | 1 µM | 21 |
| CC(C)(C)c1nc(-c2cccc(NS(=O)(=O)c3c(F)cccc3F)c2F)c(-c2ccnc(N)n2)s1 | radiometric | 1 µM | 88 |
| Cn1c(=O)n(-c2ccc(C(C)(C)C#N)cc2)c2c3cc(-c4cnc5ccccc5c4)ccc3ncc21 | – | 10 µM | 107 |
| COc1cc(Nc2cnc(C#N)c(O[C@H](C)CN(C)C)n2)ncc1-c1cnn(C)c1 | radiometric | 1 µM | 71 |
| c1cc(CN2CCOCC2)cc(Nc2ncc(C3CC3)c(NCCc3c[nH]cn3)n2)c1 | radiometric | 1 µM | 43 |
| O=C(Nc1cnn(-c2csc(C(=O)NC3COC3)c2)c1)Nc1ccccc1Cl | – | 5 µM | 102 |
| Oc1cccc(-c2nc(N3CCOCC3)c3oc4ncccc4c3n2)c1 | – | 10 µM | 91 |
| Cc1ccc(C(=O)Nc2ccc(CN3CCN(C)CC3)c(C(F)(F)F)c2)cc1C#Cc1cnc2cccnn12 | – | 23.5 nM | 95 |
| Cc1nn(CC(F)(F)F)cc1Nc1nccc(NCc2ccc(S(N)(=O)=O)cc2)n1 | radiometric | 1 µM | 49 |
| CC(C)(C)C(=O)c1sc(NC2CCCCC2)nc1N | – | 10 µM | 95 |
| O=C(Nc1cnn(-c2csc(C(=O)NC3COC3)c2)c1)Nc1c(F)cccc1Cl | – | 5 µM | 98.8 |
| CC(C)(O)[C@H]1CC[C@H](Nc2ccc3ncc(-c4cccc(C(F)(F)F)c4)n3n2)CC1 | – | 1 µM | 102 |
